ChEMBL document CHEMBL1124609, “Synthesis and anticonvulsant properties of 2,3,3a,4-tetrahydro-1H-pyrrolo[1,2-a]benzimidazol-1-ones” (J Med Chem, 1989)

What was measured:
Rattus norvegicus [1] = organism: Rattus norvegicus; assay: Anticonvulsant activity against maximal electroshock seizures(MES) in rats; format: functional
Method in brief: (§1)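 Adult male Wistar rats (200-250 g), groups of 10, dosed ip in 80% DMSO/20% distilled water. 60 min later a 50-mA, 60-Hz alternating current was given through ear electrodes for 0.2 s. Protection was absence of tonic hind limb extension. ED50 (±95% confidence limits) by Litchfield and Wilcoxon.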

Mus musculus [2] = organism: Mus musculus; assay: Anticonvulsant activity against audiogenic seizures in DBA/2 mice; format: functional
Method in brief: (§2)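 DBA/2 mice of either sex (6-12 g, 21-25 days old), dosed ip in 80% DMSO/20% distilled water. 45 min later exposed to a mixed-frequency 109-dB sound for up to 60 s. Latency to and incidence of wild running, clonus, tonus and respiratory arrest were scored. ED50 (±95% confidence limits) by Litchfield and Wilcoxon.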

[3] = Relative lipophilicity; format: physicochemical; details: reversed-phase TLC, acetone/water 2:1
Method in brief: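 Reversed-phase TLC on silanized silica gel plates dried 1 h at 105 °C, with acetone/water 2:1 v/v as mobile phase. Compounds were applied from chloroform solution (3 mg/mL). Rf is the mean of five runs with different plate positions, and RM = log[(1/Rf) - 1].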

Rattus norvegicus [4] = organism: Rattus norvegicus; assay: Compound was tested for its activity against tonic hind limb extension in MES test in rats; Completely antagonized; format: functional, Hindlimb; method in brief: as §1
Mus musculus [5] = organism: Mus musculus; assay: Compound was tested for its activity against clonic seizures phase in […] mice; Completely protected; format: functional; method in brief: as §2

Row | SMILES | RM [3] | ED50 (Rattus norvegicus [1]) [µmol/kg] | ED50 (Mus musculus [2]) [µmol/kg] | Activity (Rattus norvegicus [4]) [µM/kg] | Activity (Mus musculus [5]) [µM/kg]
1 | O=C1CCC2(c3ccc(Cl)cc3)Nc3ccc(Cl)cc3N12 (centres undefined) | 0.073 | 501 | 347 | – | –
2 | O=C1CCC2(c3ccccc3)Nc3cc(Cl)ccc3N12 (centres undefined) | -0.007 | 126 | 95.9 | – | –
3 | O=C1CCC2(c3ccc(F)cc3)Nc3cc(Cl)ccc3N12 (centres undefined) | 0.019 | 105 | 87.3 | – | –
4 | O=C1CCC2(c3ccc(Cl)cc3)Nc3ccccc3N12 (centres undefined) | -0.033 | 234 | 166 | – | –
5 | O=C1CCC2(c3ccccc3)Nc3ccccc3N12 (centres undefined) | -0.131 | 200 | 161 | – | –
6 | O=C1CCC2(c3ccc(Cl)cc3)Nc3cc(Cl)ccc3N12 (centres undefined) | 0.068 | 281 | 143 | – | –
7 | O=C1CCC2(c3ccc(F)cc3)Nc3ccccc3N12 (centres undefined) | -0.084 | 575 | 356 | – | –
8 | O=C1NC(=O)C(c2ccccc2)(c2ccccc2)N1 [PHENYTOIN] | – | 55.5 | 19.8 | – | –
9 | CCCC(CCC)C(=O)O [VALPROIC ACID] | – | 1890 | 1230 | – | –

More lines, main results first:

Row | RM [3] | SMILES | ED50 (Rattus norvegicus [1]) [µmol/kg] | ED50 (Mus musculus [2]) [µmol/kg] | Activity (Rattus norvegicus [4]) [µM/kg] | Activity (Mus musculus [5]) [µM/kg]
10 | -0.279 | Cc1ccc2c(c1)N1C(=O)CCC1(C)N2 (centres undefined) | 197 | 122 | – | –
11 | 0.028 | O=C1CCC2(c3ccc(F)cc3)Nc3ccc(Cl)cc3N12 (centres undefined) | 198 | 178 | – | –
12 | -0.284 | Cc1ccc2c(c1)NC1(C)CCC(=O)N21 (centres undefined) | 141 | 97.7 | – | –
13 | -0.341 | CC12CCC(=O)N1c1ccccc1N2 (centres undefined) | 35.5 | 26.3 | 200 | 100
14 | -0.167 | CC12CCC(=O)N1c1ccc(Cl)cc1N2 (centres undefined) | 88.2 | 79.4 | – | –
15 | -0.187 | CC12CCC(=O)N1c1ccc([N+](=O)[O-])cc1N2 (centres undefined) | > 600 | > 600 | – | –
16 | -0.005 | O=C1CCC2(c3ccccc3)Nc3ccc(Cl)cc3N12 (centres undefined) | 271 | 179 | – | –
17 | -0.237 | CC12CCC(=O)N1c1cc([N+](=O)[O-])ccc1N2 (centres undefined) | > 600 | > 600 | – | –
18 | -0.162 | CC12CCC(=O)N1c1cc(Cl)ccc1N2 (centres undefined) | 234 | 148 | – | –
